# Screens as filed in PubChem BioAssay.
# In the library only some 1.9% were active in any assay of this set; here they are far more common.
# NadD block = blocks S. aureus nicotinate mononucleotide adenylyltransferase; purified NadD enzyme, colorimetric absorbance read-out; inhibition, % at 20 µM; 0.78% of 360,000 active; in the data active = inhibition above about 26%
# Rpn11 inh = blocks the human proteasome subunit Rpn11; inhibition, % at 20 µM; AID 588493; 0.59% of 360,000 active; human 26S proteasome, Ub4-pepOG fluorescence polarization; 20S core pre-blocked with epoxomicin; O00487;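 active = inhibition at 20 µM, scaled to each plate's controls, above about 33%, limit read from the data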
# ABHD5-PLIN5 inh = blocks binding of human ABHD5 to perilipin-5; Split G. princeps luciferase complementation, luminescence, 4 h; inhibition, % at 4 µM; 0.78% of 360,000 active; AID 602281;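 active = inhibition above the mean inhibition across every tested compound plus 3 SD, cut at about 22% in these data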
# Rin1 Abl inh = blocks binding of human Rin1 to Abl; AID 588664; TR-FRET Rin1/Abl binding, biochemical; inhibition, % at 7.35 µM; 0.4% of 360,000 active; P00519+Q13671; in the data active = inhibition above about 5%, passing the limit was not always enough
# XiGFP reactiv = reactivates the inactive X chromosome in mouse fibroblasts | XiGFP mouse fibroblasts, % GFP-positive cells imaging, 3 d; cells co-treated with 5-aza-dC sensitizer; scaled so ellipticine positive control = 100% | activation, % at 7.58 µM | 0.055% of 360,000 active | AID 743238;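 active = mean normalized replicate activation at least 10% and every replicate at or above 10%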
#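 material = 68-5-11 XiGFP fibroblast line | medium = DMEM plus 5-aza-dC sensitizer | schedule = 3 days compound exposure | benchmarks = positive control ellipticine, 6 µM final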
# ABHD5 PLIN5 conf = confirmation of human ABHD5-PLIN5 interaction inhibitors | 67% of 2,200 active | shares compounds with ABHD5-PLIN5 inh | biochemical ABHD5-PLIN5 interaction, luminescence | inhibition, % at 4 µM; in the data active = inhibition above about 23%
# HNF4 split-luc = HNF4 split-luciferase signal hit, counter-screen | shares compounds with ABHD5-PLIN5 inh | HNF4 dimerization, luminescence, biochemical | inhibition, % at 4 µM | 77% of 2,200 active;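 active = mean inhibition across replicate wells exceeding the computed hit threshold, cut at about 13% in these data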;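 also: light from luciferase halves that rejoin when HNF4 fusion proteins dimerize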
# Numbers stand for hits; . = inactive; / = no result shown.
SMILES,NadD block,Rpn11 inh,ABHD5-PLIN5 inh,Rin1 Abl inh,XiGFP reactiv,ABHD5 PLIN5 conf,HNF4 split-luc
O=C(/C=C/c1ccccc1O)c1ccco1,.,.,61,.,.,83,78
O=C(C=Cc1ccccn1)c1ccccc1O,.,.,66.7,.,.,98.6,88.8
O=C1OC(c2ccccc2)=N/C1=C\C=C\c1ccco1,.,.,39,.,.,.,35
Fc1cccc(Cc2c(-c3ccco3)nc3ccc(Cl)cn23)c1,.,.,74.9,.,/,.,52.5
Cc1nnc(Sc2cc(NCCCO)c([N+](=O)[O-])c3nonc23)s1,.,.,27,.,.,49,111
O=C(C[C@@H]1CC[C@@H](NC(=O)c2cccc(F)c2)[C@@H](CO)O1)NCc1ccc(Oc2ccccc2)cc1,/,/,/,/,.,/,/
Oc1cccc(Nc2nc(N3CCOCC3)nc(N3CCOCC3)n2)c1,.,.,25.2,.,.,.,14.6
O=C1Nc2cnc(Cl)nc2Nc2ccc(Cl)cc21,/,/,/,/,.,/,/
O=C(/C=C/c1cc(Br)ccc1O)c1ccco1,.,.,82,.,.,98,97
COCC(=O)N1CC2(C1)[C@@H](c1ccc(-c3cccc(F)c3)cc1)[C@H](CO)N2C(=O)COC,/,/,/,/,.,/,/
Fc1cccc(Cc2c(-c3ccco3)nc3c4ccccc4ccn23)c1,.,.,26.4,.,.,.,22.8
Brc1ccc2nc(-c3ccco3)c(Cc3ccsc3)n2c1,.,.,74.7,.,.,49.0,91.3
COc1ccc(NC(=O)CSc2nnc3n2CCCCC3)cc1,.,.,.,.,.,/,/
CC(=O)NC[C@H]1[C@@H](c2ccc(C3=CCCC3)cc2)[C@@H](CO)N1C(=O)C1CCC1,/,/,/,/,.,/,/
Cc1ccccc1-c1ccc([C@@H]2[C@@H](CO)N3C(=O)CN(C(=O)c4cccnc4)C[C@@H]23)cc1,/,/,/,/,.,/,/
CCC1Nc2ncnc(N3CCc4ccccc4C3)c2N(Cc2ccc(Br)cc2)C1=O (stereo unspecified),.,.,.,.,/,/,/
C[C@@H]1CN([C@@H](C)CO)C(=O)c2cc(C#Cc3cccc(F)c3)cnc2O[C@@H]1CN(C)CC1CC1,/,/,/,/,.,/,/
COCC(=O)Nc1ccc2c(c1)C(=O)N(C)[C@H]1CC[C@H](CC(=O)NCCc3ccncc3)O[C@@H]1CO2,/,/,/,/,.,/,/
O=C(NCc1ccco1)c1nc2nc(-c3cccs3)cc(C(F)(F)F)n2n1,.,.,.,.,/,/,/
Cc1ccc2c(c1)c1c3n2CCCNC3CCC1 (stereo unspecified),.,.,.,.,/,/,/
C[C@@H](NC(=O)C[C@@H]1C=C[C@@H](NC(=O)C2CCOCC2)[C@@H](CO)O1)c1ccccc1,/,/,/,/,.,/,/
CC(=O)Nc1ccc(OCCOc2ccc(/C=C3\C(=N)N4N=C(C)SC4=NC3=O)cc2)cc1,.,.,.,.,.,/,/
COCCOC(=O)/C(=C\c1cc(C(C)(C)C)c(O)c(C(C)(C)C)c1)C(C)=O,.,.,44,.,.,80,72
CCOC(=O)c1ccc(N=c2sc(C(=O)OC)cc(=O)n2Cc2ccco2)cc1,.,.,.,.,.,/,/
CC(/C=C/c1ccc(Cl)o1)=C\C(=O)O,.,.,.,.,/,/,/
SMILES,NadD block,Rpn11 inh,ABHD5-PLIN5 inh,Rin1 Abl inh,XiGFP reactiv,ABHD5 PLIN5 conf,HNF4 split-luc
O=C(C[C@@H]1CC[C@@H](NC(=O)CN2CCOCC2)[C@H](CO)O1)NCCc1ccccc1,/,/,/,/,.,/,/
Cc1ccc(NC(=O)c2nc(S(=O)(=O)Cc3ccccc3)ncc2Cl)cc1,.,.,72,.,.,94,102
CCN(c1ccccc1)S(=O)(=O)c1ccc(NC(=O)c2nc(S(C)(=O)=O)ncc2Cl)cc1,.,.,78,.,/,89,104
C[C@H](CO)N1C[C@H](C)[C@@H](CN(C)C(=O)C2CCC2)Oc2cc(-c3ccc(F)cc3)ccc2S1(=O)=O,/,/,/,/,.,/,/
O=C(C[C@@H]1C=C[C@H](NC(=O)Nc2ccccc2F)[C@H](CO)O1)NCc1ccccc1,/,/,/,/,.,/,/
O=C(CNc1ccc(F)cc1)N/N=C1\CCc2ccccc21,.,.,.,.,.,/,/
Cc1ccc(-c2nc3c(c(=O)c4ccccc4n3C)c(=O)n2Cc2ccco2)cc1,.,.,37.2,.,.,.,13.4
CN1C(=O)c2cc(NC(=O)C3CC3)ccc2OC[C@H]2O[C@H](CC(=O)NCC3CCCCC3)CC[C@@H]21,/,/,/,/,.,/,/
Cc1ccc(-c2cnc3c(c2)C(=O)N([C@H](C)CO)C[C@@H](C)[C@H](CN(C)C(=O)c2ccc(F)cc2)O3)cc1,/,/,/,/,.,/,/
COc1ccc(CNC(=O)C[C@H]2C[C@H]3c4cc(NS(=O)(=O)c5ccc(F)cc5)ccc4O[C@H]3[C@H](CO)O2)cc1,/,/,/,/,.,/,/
CCOC(=O)c1ccc(N=c2sc(C(=O)OC)cc(=O)n2CCCN2CCOCC2)cc1,.,.,42.4,.,.,45.3,42.3
Cc1cccc2sc(N(CCCN(C)C)C(=O)CCc3ccccc3)nc12,.,.,26.4,.,.,.,.
COc1ccc(-c2sc3ccccc3c2-c2ccc(OCCN(C)C)cc2)cc1,.,.,39.7,.,.,.,.
CN(C)C(=O)C[C@H]1CC[C@@H]2[C@H](COc3ccc(NC(=O)C4CCC4)cc3C(=O)N2C)O1,/,/,/,/,.,/,/
CNc1ccccc(C(=O)/C=C/c2ccccc2OC)c1=O,.,.,31.6,.,/,68.7,48.2
O=[N+]([O-])/C=C/c1cn(Cc2ccc(Cl)cc2)c2ccccc12,.,.,45,.,.,98,83
Cc1ccc(S(=O)(=O)Nc2nc3ccccc3nc2NCc2ccco2)cc1C,.,.,28,.,/,.,27
O=C1c2cccc3c(O)ccc(c23)C(=O)N1Cc1ccco1,.,.,44.6,.,.,23.8,52.6
CC(C)N1C/C(=C/c2cccnc2)C(=O)/C(=C/c2cccnc2)C1,.,.,41,.,.,86,67
O=C(N/N=C/c1ccc([N+](=O)[O-])o1)c1cc(-c2ccncc2)nc2ccccc12,.,.,.,.,/,/,/
CO[C@@H]1CN(C)C(=O)c2cc(NC(=O)NC3CCCC3)ccc2OC[C@@H](C)NC[C@@H]1C,/,/,/,/,.,/,/
CNC[C@H]1Oc2c(NS(=O)(=O)c3ccc(C)cc3)cccc2C(=O)N([C@H](C)CO)C[C@@H]1C,/,/,/,/,.,/,/
